High-throughput results deposited in PubChem by several laboratories.
FXIa inh: inhibitors of human coagulation factor XIa. P03951. purified FXIa, Boc-Glu-Ala-Arg-AMC fluorogenic substrate. inhibition, % at 5 µM. 220,000 tested, 0.14% active;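 active means inhibition of at least 40%; inactive means inhibition below 40%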;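 further: fluorescence of freed AMC excited at 355 nm; 0% = enzyme without compound and 100% = no enzyme blank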
FXIIa inh: inhibitors of human coagulation factor XIIa | P00748 | purified FXIIa, Boc-QGR-AMC fluorogenic substrate, 2 h | inhibition, % at 5 µM | 220,000 tested, 0.3% active; in the data active means inhibition above about 40%;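 further: 0% = enzyme with no compound and 100% = blank without enzyme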
KLK5 inh: blocks human kallikrein 5 protease activity; recombinant hK5, fluorogenic AMC substrate cleavage; Q9Y337; inhibition, % at 5 µM; 210,000 tested, 0.59% active;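 active means inhibition of 40% or more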;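 further: 0% = enzyme controls without compound and 100% = no-enzyme blanks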
Target sequence (Q9Y337 67-293 limits assumed): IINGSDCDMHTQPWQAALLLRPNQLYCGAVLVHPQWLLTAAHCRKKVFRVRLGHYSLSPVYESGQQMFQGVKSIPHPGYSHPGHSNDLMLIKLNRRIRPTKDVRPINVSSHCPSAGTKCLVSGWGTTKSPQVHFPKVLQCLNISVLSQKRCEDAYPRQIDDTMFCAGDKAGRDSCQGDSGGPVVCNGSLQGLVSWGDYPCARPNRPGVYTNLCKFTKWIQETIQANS
Calb biofilm kill: mixture kills Candida albicans biofilm cells | C. albicans biofilm persisters + clotrimazole, fluorescence viability; primary screen in compound mixtures of four per well | inhibition, % at 7.6 µM | 120,000 tested, 0.02% active;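 active means inhibition above 30.3% in the primary screen of four-compound pools, then above 30% when the compound was retested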;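 further: compounds exposed to preformed 24 h biofilms for 48 h; 0% = untreated biofilm control and 100% = clotrimazole plus chlorhexidine kill blank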
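System: C. albicans CAF4-2 wild-type biofilms; Medium: RPMI/MOPS medium, pH 7.0; Reagent: Clotrimazole, 50 µg/mL; Times: biofilm formation 24 h, compound exposure 48 h, 37 °C; Detection: 2-h Alamar Blue fluorescence, 535/590 nm excitation/emission; Evaluation: percent inhibition of biofilm viability.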
Furin inh: blocks human furin protease activity; P09958; purified furin, fluorogenic substrate cleavage; inhibition, % at 20 µM or 30 µM; 220,000 tested, 0.061% active; in the data active means inhibition above about 25%
Thrombin inh: inhibitors of human thrombin; P00734; alpha-thrombin, Boc-VPR-AMC fluorogenic substrate cleavage; inhibition, % at 5 µM; 220,000 tested, 0.26% active; AID 1046;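 active means inhibition at or above 40%; inactive means inhibition below 40%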;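 further: 0% = enzyme with no compound and 100% = wells without enzyme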
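signal = AMC fluorescence, 355/460 nm | material = human alpha-thrombin enzyme | control set = enzyme without compound as high, wells lacking enzyme as low | times = reaction at room temperature | read-out basis = percent inhibition scaled between no-compound controls and no-enzyme blanks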
Active calls of the source: *; . = no result given. Rows were chosen to be rich in hits. Some 1.1% of all compounds tested hit in one or more screens of this group.

SMILES	FXIa inh	FXIIa inh	KLK5 inh	Calb biofilm kill	Furin inh	Thrombin inh
N=C1/C(=C\c2ccc(OC(=O)c3ccco3)cc2)C(=O)N=C2SC=NN12	34	30	58*	19	9	21
O=C(COc1ccc([N+](=O)[O-])cc1)NN=C1CCCC1	5	-6	55*	.	-14	29
CC(C(=O)NCc1ccccn1)N1C(=O)c2ccccc2C1=O (centres undefined)	18	13	34	.	-14	104*
CC(=O)c1c(N2CCN(c3ccccc3)CC2)nc(=S)n(-c2ccccc2)c1C	3	12	-2	.	-4	3
CC(=O)Nc1ccc(NC(=O)CSc2ncnn2-c2ccccc2)cc1	1	43*	-3	.	-14	2
Cc1cc(=O)oc2cc(OC(=O)CCN3C(=O)c4ccccc4C3=O)ccc12	-14	63*	-25	.	-33	8
Cc1ccccc1-n1c(SCc2c(C)noc2C)nnc1-c1cccnc1	6	15	52*	.	-10	33
O=C(NN=C1CCCC1)c1ccc([N+](=O)[O-])cc1	0	8	1	28	-5	-8
CCCC1=NN(C(=O)Cc2ccc([N+](=O)[O-])cc2)C(O)(C(F)(F)F)C1 (centres undefined)	-7	-4	-23	-2	-12	-2
Cc1ccc(C2/C(=C(/O)c3cnn(-c4ccccc4)c3C)C(=O)C(=O)N2CCN2CCOCC2)o1 (centres undefined)	-4	4	-6	.	-10	-4
O=C1c2cccc3cccc(c23)C(=O)N1OS(=O)(=O)c1ccc(Cl)cc1	3	6	-24	12	-17	-1
Cc1nn(CC(=O)c2ccc(Cl)s2)c(C)c1[N+](=O)[O-]	43*	28	24	9	-13	12
COCCNC(=O)CSc1nnc2c(Cl)cc(Cl)cn12	2	56*	52*	.	-10	17
CN(Cc1ccccc1)C(=O)COC(=O)c1ccc(Cl)cc1N	-7	0	-8	7	-21	-11
Cn1cc(C(=O)c2ccc(Cl)cc2Cl)cc1C(=O)N/N=C(\N)COc1ccc(F)cc1	-1	9	-111	.	8	76*
COC(=O)c1[nH]c(C)c(/C(O)=C2\C(=O)C(=O)N(CCN(C)C)C2c2cccc(OC)c2OC)c1C (centres undefined)	5	44*	56*	.	-1	11
CCN(CC)c1ccc(NC(=O)c2nc3nc(C)cc(C(F)F)n3n2)cc1	9	11	48*	.	-20	22
CCOC(=O)c1sc(NC(=O)CSC(=S)N2CCN(C)CC2)nc1C	44*	33	37	11	0	14
CC(C)(C)c1ccc(OCc2cnc(Cl)s2)cc1	-3	6	-18	14	-15	-3
COC(=O)c1sccc1NC(=O)/C=C/c1ccc(Cl)cc1Cl	4	8	-16	6	-23	-2
Cc1ccc(C(=O)Nc2ccc(C(=O)O)cc2)cc1S(=O)(=O)NCc1ccccc1	-6	7	-3	15	-26	-14
C/C(=N\NS(=O)(=O)c1ccc(C)c([N+](=O)[O-])c1)c1cc2ccccc2o1	12	15	107*	.	-6	6
CC(OC(=O)c1cccs1)C(=O)NCc1ccc2c(c1)OCO2 (centres undefined)	-5	-3	-6	.	-21	-7
Cn1nnnc1SCC(=O)N1CCc2ccccc2C1	11	35	59*	.	-25	25
CC1CCc2c(sc(NC(=O)COC(=O)C3CCCO3)c2C#N)C1 (centres undefined)	26	24	24	8	-9	45*
SMILES	FXIa inh	FXIIa inh	KLK5 inh	Calb biofilm kill	Furin inh	Thrombin inh
C=CCn1c(O)c(N=NC(=S)Nc2ccccc2F)c2cc(S(=O)(=O)N3CCOCC3)ccc21	35	55*	20	16	-5	-2
COc1ccc(C(=O)NC(=S)Nc2ccccc2N2CCCCC2)cc1[N+](=O)[O-]	9	15	-25	14	-3	0
CCOC(=O)CSc1ncc(-c2ccccc2)cn1	1	-8	4	.	-19	-12
CCCOP(=O)(c1ccc(N(C)C)cc1)C(Nc1ccccc1)c1ccc(N(C)C)cc1 (centres undefined)	8	10	-4	1	28*	-2
CC(=O)Nc1ccc(NC(=O)CSc2nccn2Cc2ccccc2)cc1	4	3	57*	.	-15	15
c1ccc2c(Nc3ccc4c(c3)OCCO4)c3c(nc2c1)CCCC3	3	6	.	-4	12	2
COC(=O)c1sccc1NC(=O)/C=C/c1c(Cl)cccc1Cl	22	40*	-6	.	-14	2
Nc1cccc(Nc2ccccc2)c1	-3	8	0	17	-17	-8
CCC(=O)Nc1ccc(C(=O)CSc2nc(N)cc(N)n2)cc1	-1	12	-4	21	-12	1
Cc1ccc(SC(=O)c2c([N+](=O)[O-])c(C)nn2C)cc1	4	0	3	6	-6	-1
O=C(CSC1CCCCC1)Nc1nccs1	18	27	54*	.	-25	104*
COC(=O)c1ccc(OS(=O)(=O)N(C)C)cc1	-6	1	-5	11	-23	-9
CN1CCC(N(C)C(=S)NCCc2ccccc2)CC1	2	10	4	13	-20	-5
CC(=O)c1ccc(N2CCN(C(=O)c3cc(-c4ccc5c(c4)OCO5)nc4ccccc34)CC2)cc1	-6	-7	82*	.	10	0
Cc1ccc2nc(NC(=O)CSCC(=O)OCC(=O)c3ccc(Br)cc3)sc2c1	7	19	9	.	-7	92*
O=C(NCCc1ccc2c(c1)OCCO2)c1ccc([N+](=O)[O-])cc1Cl	11	10	40*	7	-2	4
CC1(C)CC2CC(C)(CN2C(=O)c2cc(-c3ccccc3O)on2)C1 (centres undefined)	8	29	45*	.	-19	26
O=C(Oc1ccc2ccc(=O)oc2c1)c1cccs1	51*	62*	-8	12	-91	11
O=C(CNC(=S)N(Cc1ccccc1)Cc1ccccc1F)NCc1ccccc1	-2	12	-3	12	-10	-6
CCOc1cc(C(=O)NC)cc(OCC)c1OCC	-8	12	44*	.	-31	22
CCC(C)NC(=O)Nc1ccc(F)c(Cl)c1 (centres undefined)	-6	6	-2	11	-11	-1
CC(C)c1ccc(NC(=O)c2ccc(Br)o2)cc1	22	50*	30	6	-15	25
CN(C)c1nnnn1-c1ccc(OC(F)(F)F)cc1	-2	8	3	16	-23	-11
COc1cc(NC(=O)c2nccnc2C(=O)O)cc(OC)c1	4	2	122*	.	-10	16
O=C(c1ccco1)N1c2ccccc2Sc2ccccc21	7	19	39	.	-19	31
Cc1cccc(NC(=O)c2ccc(S(=O)(=O)N3CCOCC3)cc2)n1	4	6	-4	1	-21	-2
